Measurements reported in ChEMBL document CHEMBL1275307, “Design, synthesis and biological evaluation of 1,3,4-oxadiazole derivatives” (2010).

Legend:
Format in all cases: functional
[1] = test system: Staphylococcus epidermidis; test: Antimicrobial activity against Staphylococcus epidermidis ATCC 12228 after 24 hrs by disk diffusion method
How it was run: (§1)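 Paper discs (6.25 mm diameter; Whatman no.1, dry-heat sterilized 140 °C, 1 h) soaked in test compound at a known concentration, placed on nutrient agar seeded with organism; solvent and growth controls plus ciprofloxacin standard included. Plates inverted, incubated 24 h at 37 °C; inhibition zone diameters measured and compared with controls.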

Staphylococcus aureus = test: Antimicrobial activity against Staphylococcus aureus ATCC 25923 after 24 hrs by disk diffusion method; how it was run: as §1
Escherichia coli = test: Antimicrobial activity against Escherichia coli MTCC 443 after 24 hrs by disk diffusion method; how it was run: as §1

| SMILES | inhibition zone (IZ) [1] [mm] | inhibition zone (IZ) (Staphylococcus aureus) [mm] | inhibition zone (IZ) (Escherichia coli) [mm] |
| --- | --- | --- | --- |
| O=C(O)c1cn(C2CC2)c2cc(N3CCNCC3)c(F)cc2c1=O [CIPROFLOXACIN] | 30 | 29 |  |
| Oc1ccccc1-c1nnc(-c2ccccc2)o1 | 18 | 21 | 19 |
| S=c1[nH]nc(-c2ccccc2)o1 | 18 | 22 | 20 |
| Oc1ccccc1-c1nnc(S)o1 | 22 | 24 | 18 |
| CC(=O)Oc1ccccc1-c1nnc(S)o1 | 26 | 24 | 25 |
| c1ccc(-c2nnc(-c3cccnc3)o2)cc1 | 25 | 24 | 24 |
| Cc1ccc(-c2nnc(-c3ccccc3O)o2)cc1 | 22 | 20 | 19 |
| Cc1ccc(-c2nnc(S)o2)cc1 | 16 | 20 | 19 |
| Cc1ccccc1-c1nnc(-c2ccccc2O)o1 | 24 | 23 | 23 |
| Sc1nnc(-c2cccnc2)o1 | 26 | 25 | 21 |
| Oc1ccccc1-c1nnc(Cc2ccc3ccccc3c2)o1 | 25 | 23 | 21 |
